Measurements published in ChEMBL document CHEMBL3351625, “Ethyl 2-(benzylidene)-7-methyl-3-oxo-2,3-dihydro-5H-thiazolo[3,2-a]pyrimidine-6-carboxylate analogues as a new scaffold for protein kinase casein kinase 2 inhibitor” (Bioorg Med Chem, 2014).
Calls of active or inactive are those of the source. The rule behind the calls is not given here.

What was measured:
Casein kinase II [1] = target: T1, Casein kinase II (Homo sapiens, UniProt P19784+P67870+P68400); assay: (§1) Inhibition of human CK2 assessed as residual activity by KinaseProfiler assay; format: protein-complex assay
[2] = target: Casein kinase II subunit alpha (Homo sapiens) (UniProt P68400); assay: Inhibition of recombinant human CK2alpha assessed as inhibition of phosphorylation of GST-CS at 10 uM by Coomassie brilliant blue staining based autoradiography
MKN-1 [3] = assay: Induction of apoptosis in TRAIL-resistant human MKN1 cells assessed as cell death at 10 uM after 24 hrs and subsequently treated with TRAIL 200 ng/ml for 2 hr by Annexin-V-FLUOS staining; format: functional, cell-based
Method in brief: (§2)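 Cells were left untreated or pretreated with the inhibitor at 10 µM for 24 h, then exposed to TRAIL (200 ng/mL) for 2 h. They were then washed with PBS and stained with Annexin-V-FLUOS/propidium iodide for 15 min. Apoptotic cells were counted by fluorescence microscopy. Viability was assessed in parallel by MTT. Data are given as mean ± SD.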

Casein kinase II [4] = target: T1, Casein kinase II; assay: Competitive inhibition of human CK2 assessed as competitive with respect to ATP; format: protein-complex assay
MKN-1 [5] = assay: Cytotoxicity against human MKN1 cells assessed as cell viability at 10 uM after 24 hrs by MTT assay; format: functional, cell-based
Method in brief: (§3)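 Lines from Korea Cell Line Bank, kept in RPMI1640 with serum and penicillin/streptomycin at 37 °C, 5% CO2. Seeded at 1 × 10⁴ cells/well and grown 24 h, then exposed to the inhibitor for 24 h. MTT added at 4 mg/mL final for 2 h, formazan taken up in DMSO, absorbance read at 570 nm. Run in quadruplicate.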

MKN-45 = assay: Cytotoxicity against human MKN45 cells assessed as cell viability at 10 uM after 24 hrs by MTT assay; format: functional, cell-based; method in brief: as §3
SNU484 = assay: Cytotoxicity against human SNU484 cells assessed as cell viability at 10 uM after 24 hrs by MTT assay; format: functional, cell-based; method in brief: as §3
HepG2 [6] = assay: Cytotoxicity against human HepG2 cells assessed as cell viability at 10 uM after 24 hrs by MTT assay; format: functional, cell-based
Method in brief: (§4)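 AGS and HepG2 kept in Modified Eagle's Medium with serum and antibiotics at 37 °C, 5% CO2. Seeded at 1 × 10⁴ cells/well and grown 24 h, then exposed for 24 h. MTT at 4 mg/mL final for 2 h, formazan dissolved in DMSO, A570. Quadruplicate.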

[7] = target: Casein kinase II (Homo sapiens) (UniProt P67870+P68400+P19784); assay: as §1; format: protein-complex assay
HepG2 [8] = assay: Induction of apoptosis in TRAIL-resistant human HepG2 cells assessed as cell death at 10 uM after 24 hrs and subsequently treated with TRAIL 200 ng/ml for 2 hr by Annexin-V-FLUOS staining; format: functional, cell-based; method in brief: as §2
MKN-28 [9] = assay: Induction of apoptosis in TRAIL-resistant human MKN28 cells assessed as cell death at 10 uM after 24 hrs and subsequently treated with TRAIL 200 ng/ml for 2 hr by Annexin-V-FLUOS staining; format: functional, cell-based; method in brief: as §2
TE-2 = assay: Cytotoxicity against human TE2 cells expressing CK2 assessed as cell viability at 10 uM after 24 hrs by MTT assay; format: functional, cell-based
Method in brief: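 Esophageal TE2 cells stably carrying GFP or CK2α were plated at 1 × 10⁴ cells/well and grown 24 h. They were then exposed for 24 h, given MTT at 4 mg/mL final for 2 h, formazan dissolved in DMSO, absorbance at 570 nm.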

SNU761 = assay: Cytotoxicity against human SNU761 cells assessed as cell viability at 10 uM after 24 hrs by MTT assay; format: functional, cell-based; method in brief: as §3
MKN-74 = assay: Cytotoxicity against human MKN74 cells assessed as cell viability at 10 uM after 24 hrs by MTT assay; format: functional, cell-based; method in brief: as §3
AGS [10] = assay: Induction of apoptosis in TRAIL-resistant human AGS cells assessed as cell death at 10 uM after 24 hrs and subsequently treated with TRAIL 200 ng/ml for 2 hr by Annexin-V-FLUOS staining; format: functional, cell-based; method in brief: as §2
NCI-N87 = assay: Cytotoxicity against human NCI-N87 cells assessed as cell viability at 10 uM after 24 hrs by MTT assay; format: functional, cell-based; method in brief: as §3
MKN-28 [11] = assay: Cytotoxicity against human MKN28 cells assessed as cell viability at 10 uM after 24 hrs by MTT assay; format: functional, cell-based; method in brief: as §3
SNU668 = assay: Cytotoxicity against human SNU668 cells assessed as cell viability at 10 uM after 24 hrs by MTT assay; format: functional, cell-based; method in brief: as §3
SK-HEP1 [12] = assay: Cytotoxicity against human SKHEP1 cells assessed as cell viability at 10 uM after 24 hrs by MTT assay; format: functional, cell-based
SNU739 [13] = assay: Cytotoxicity against human SNU739 cells assessed as cell viability at 10 uM after 24 hrs by MTT assay
[14] = target: Casein kinase II subunit alpha (Homo sapiens) (UniProt P68400); assay: Inhibition of recombinant human CK2alpha assessed as inhibition of phosphorylation of GST-CS by Coomassie brilliant blue staining based autoradiography
SNU878 = assay: Cytotoxicity against human SNU878 cells assessed as cell viability at 10 uM after 24 hrs by MTT assay; format: functional, cell-based; method in brief: as §3
SNU739 [15] = assay: Induction of apoptosis in TRAIL-resistant human SNU739 cells assessed as cell death at 10 uM after 24 hrs and subsequently treated with TRAIL 200 ng/ml for 2 hr by Annexin-V-FLUOS staining; format: functional, cell-based; method in brief: as §2
SK-HEP1 [16] = assay: Induction of apoptosis in TRAIL-resistant human SKHEP1 cells assessed as cell death at 10 uM after 24 hrs and subsequently treated with TRAIL 200 ng/ml for 2 hr by Annexin-V-FLUOS staining; format: functional, cell-based; method in brief: as §2
AGS [17] = assay: Cytotoxicity against human AGS cells assessed as cell viability at 10 uM after 24 hrs by MTT assay; format: functional, cell-based; method in brief: as §4
Hep 3B2 = assay: Cytotoxicity against human Hep3B cells assessed as cell viability at 10 uM after 24 hrs by MTT assay; format: functional, cell-based
Method in brief: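 Hep3B kept in Dulbecco's Modified Eagle's Medium with serum and antibiotics at 37 °C, 5% CO2. Seeded at 1 × 10⁴ cells/well and grown 24 h, then exposed for 24 h. MTT at 4 mg/mL final for 2 h, DMSO solubilisation, A570. Quadruplicate.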

`CCOC(=O)C1=C(C)N=c2s/c(=C\c3cc(O)c(O)c(O)c3)c(=O)n2C1c1ccc(Cl)cc1` (configuration not stated) was tested, and the IC50 (Casein kinase II [1]) was 8.79 µM and the inhibition [2] was “Active”.
`CCOC(=O)C1=C(C)N=c2s/c(=C\c3ccc(O)c(O)c3)c(=O)n2C1c1ccc(Cl)cc1` (configuration not stated) was tested, and the Activity (MKN-1 [3]) was “Active”, the Ki (Casein kinase II [4]) was 780 nM and the Activity (MKN-1 [5]) was “Active”. For the same molecule, the Activity (MKN-45) was “Active”, the Activity (SNU484) was “Active” and the Activity (HepG2 [6]) was “Active”. For the same molecule, the Activity [7] was “Active”, the Activity (HepG2 [8]) was “Active” and the Activity (MKN-28 [9]) was “Active”. The Activity (TE-2) was “Active”, the Activity (SNU761) was “Active” and the Activity (MKN-74) was “Active”. For the same molecule, the Activity (AGS [10]) was “Active”, the Activity (NCI-N87) was “Active” and the Activity (MKN-28 [11]) was “Active”. The Activity (SNU668) was “Active”, the Activity (SK-HEP1 [12]) was “Active” and the Activity (SNU739 [13]) was “Active”. For the same molecule, the inhibition [14] was “Active”, the Activity (SNU878) was “Active” and the Activity (SNU739 [15]) was “Active”. The Activity (SK-HEP1 [16]) was “Active”, the Activity (AGS [17]) was “Active” and the Activity (Hep 3B2) was “Active”. The inhibition [2] was “Active”.
With `Brc1c(Br)c(Br)c2[nH]nnc2c1Br` the Activity (MKN-1 [5]) was “Active”, the Activity (MKN-45) was “Active” and the Activity (SNU484) was “Active”. For the same molecule, the Activity (HepG2 [6]) was “Active”, the Activity (TE-2) was “Active” and the Activity (SNU761) was “Active”. For the same molecule, the Activity (MKN-74) was “Active”, the Activity (NCI-N87) was “Active” and the Activity (MKN-28 [11]) was “Active”. The Activity (SNU668) was “Active”, the Activity (SK-HEP1 [12]) was “Active” and the Activity (SNU739 [13]) was “Active”. The Activity (SNU878) was “Active”, the Activity (AGS [17]) was “Active” and the Activity (Hep 3B2) was “Active”.
